In ChEMBL document CHEMBL1138117, “Hybrid antibacterials. DNA polymerase-topoisomerase inhibitors” (J Med Chem, 2006):
In brackets after ≈: the same amount, converted by molar mass.

How the values were obtained:
Enterococcus faecalis = assay: Antibacterial activity against Enterococcus faecalis 29212; type: functional
[1] = biological target: DNA polymerase III PolC-type (Bacillus subtilis (strain 168), UniProt P13267); assay: Binding affinity to Bacillus subtilis DNA polymerase3C
In short: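 Homogeneous recombinant B. subtilis pol IIIC was assayed in 96-well format on activated calf thymus DNA. Apparent Ki values were determined in a truncated assay lacking the competitor dGTP.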

Enterococcus faecium [2] = assay: Antibacterial activity against Enterococcus faecium 19434; type: functional
[3] = system: DNA gyrase (Bacillus subtilis); assay: Inhibition of Bacillus subtilis gyrase activity
Enterococcus faecium [4] = assay: Antibacterial activity against Vancomycin resistant Enterococcus faecium VRE 700802; type: functional
Escherichia coli = assay: Antibacterial activity against Escherichia coli J53; type: functional
Staphylococcus aureus [5] = assay: Antibacterial activity against Staphylococcus aureus 25293; type: functional
Mus musculus [6] = assay: Effect on survival of mice after ip infection with Staphylococcus aureus Smith; type: functional
In short: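 Male Swiss-Webster mice (20–24 g) were given 10⁸ CFU of log-phase S. aureus Smith ip, grown in LB at 37 °C and washed in cold broth. A single iv tail-vein dose was given in DCP vehicle (10% DMA, 10% Cremophor EL in PBS, pH 9.5; 5 mL/kg) 15 min post-infection. Survival was scored at 72 h and ED50 derived.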

Staphylococcus aureus [7] = assay: Antibacterial activity against Staphylococcus aureus smith; type: functional
Staphylococcus aureus [8] = assay: Antibacterial activity against methicillin resistant Staphylococcus aureus MRSA 1094; type: functional
Bacillus subtilis = assay: Antibacterial activity against Bacillus subtilis BD54; type: functional
Mus musculus [9] = assay: Effect on survival of mice after ip infection with Vancomycin resistant Enterococcus faecium VRE 700802 at 100 mg/kg, 15 min post injection; type: functional, Swiss Webster; conditions: route intraperitoneal
In short: (§1)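 Male Swiss-Webster mice were infected ip with the organism grown in brain-heart infusion broth at 37 °C to log phase and washed. It was given in 0.5 mL broth with 5% mucin; CFU were estimated from OD600. Groups of 5 or 10 received iv tail-vein doses in DCP vehicle at 5 mL/kg. Survivors were counted at 72 h.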

Mus musculus [10] = assay: Effect on survival of mice after ip infection with Vancomycin resistant Enterococcus faecium VRE 700802 at 50 mg/kg twice at 15 and 135 min post injection; type: functional, Swiss Webster; in short: as §1
Mus musculus [11] = assay: Effect on survival of mice infected with Enterococcus faecalis 29212 at 25 mg/kg twice at 15 and 135 min post injection; type: functional, Swiss Webster; in short: as §1
Mus musculus [12] = assay: Effect on survival of mice after ip infection with Vancomycin resistant Enterococcus faecium VRE 700802 at 75 mg/kg twice at 15 and 135 min post injection; type: functional, Swiss Webster; conditions: route intraperitoneal
Mus musculus [13] = assay: Effect on survival of mice infected with Enterococcus faecalis 29212 at 75 mg/kg, 15 min post injection; type: functional, Swiss Webster; in short: as §1
Mus musculus [14] = assay: Effect on survival of mice infected with methicillin resistant Staphylococcus aureus 1094 at 75 mg/kg twice at 15 and 135 min post injection; type: functional, Swiss Webster
In short: (§2)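 Male Swiss-Webster mice were infected ip with 1×10⁷ CFU of log-phase MRSA 1094, grown in brain-heart infusion broth and given in 0.5 mL broth with 5% mucin. Doses in DCP vehicle were given iv by tail vein at 5 mL/kg. Survivors per treated group were counted at 72 h post-infection.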

Mus musculus [15] = assay: Effect on survival of mice after ip infection with Vancomycin resistant Enterococcus faecium VRE 700802 at 75 mg/kg twice at 15 and 195 min post injection; type: functional, Swiss Webster; conditions: route intraperitoneal; in short: as §1
Mus musculus [16] = assay: Effect on survival of mice infected with methicillin resistant Staphylococcus aureus 1094 at 25 mg/kg twice at 15 and 135 min post injection; type: functional, Swiss Webster; in short: as §2
Mus musculus [17] = assay: Effect on survival of mice infected with Enterococcus faecalis 29212 at 50 mg/kg twice at 15 and 135 min post injection; type: functional, Swiss Webster; in short: as §1
Mus musculus [18] = assay: Effect on survival of mice infected with Enterococcus faecalis 29212 at 50 mg/kg, 15 min post injection; type: functional, Swiss Webster; in short: as §1
Mus musculus [19] = assay: Effect on survival of mice after ip infection with Vancomycin resistant Enterococcus faecium VRE 700802 at 50 mg/kg twice at 15 and 195 min post injection; type: functional, Swiss Webster; conditions: route intraperitoneal
Mus musculus [20] = assay: Effect on survival of mice infected with methicillin resistant Staphylococcus aureus 1094 at 50 mg/kg twice at 15 and 135 min post injection; type: functional, Swiss Webster; in short: as §2
Mus musculus [21] = assay: Effect on survival of mice infected with Enterococcus faecalis 29212 at 25 mg/kg, 15 min post injection; type: functional, Swiss Webster; in short: as §1
[22] = Cmax in mice at 100 mg/kg, iv; type: ADME, organism-based; design: dose 100 mg/kg, route intravenous; conditions: Swiss Webster, mouse, in vivo
In short: (§3)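 Male Swiss-Webster mice (20–24 g) got a single 100 mg/kg iv tail-vein bolus at 5 mL/kg in DCP vehicle (10% N,N-dimethylacetamide, 10% Cremophor EL in PBS, pH 9.5). Blood was taken from groups of 3 at various times. Plasma was quantified by C18 HPLC with MeCN:H₂O:NEt₃:AcOH (25:74.7:0.2:0.1), 1 mL/min, detection at 282 nm, against a spiked-plasma standard curve linear over 1–40 μg/mL.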

[23] = Plasma concentration after 6 hrs in mice administered with 100 mg/kg, iv; type: ADME, organism-based; design: dose 100 mg/kg, route intravenous; conditions: Swiss Webster, mouse; in short: as §3
[24] = Tmax in mice at 100 mg/kg, iv; type: ADME, organism-based; design: dose 100 mg/kg, route intravenous; conditions: Swiss Webster, mouse, in vivo; in short: as §3
[25] = biological target: DNA topoisomerase IV (Bacillus subtilis); assay: Inhibition of Bacillus subtilis topoisomerase IV activity

Chain of DNA polymerase III PolC-type (P13267 whole entry, the tested form may be a part): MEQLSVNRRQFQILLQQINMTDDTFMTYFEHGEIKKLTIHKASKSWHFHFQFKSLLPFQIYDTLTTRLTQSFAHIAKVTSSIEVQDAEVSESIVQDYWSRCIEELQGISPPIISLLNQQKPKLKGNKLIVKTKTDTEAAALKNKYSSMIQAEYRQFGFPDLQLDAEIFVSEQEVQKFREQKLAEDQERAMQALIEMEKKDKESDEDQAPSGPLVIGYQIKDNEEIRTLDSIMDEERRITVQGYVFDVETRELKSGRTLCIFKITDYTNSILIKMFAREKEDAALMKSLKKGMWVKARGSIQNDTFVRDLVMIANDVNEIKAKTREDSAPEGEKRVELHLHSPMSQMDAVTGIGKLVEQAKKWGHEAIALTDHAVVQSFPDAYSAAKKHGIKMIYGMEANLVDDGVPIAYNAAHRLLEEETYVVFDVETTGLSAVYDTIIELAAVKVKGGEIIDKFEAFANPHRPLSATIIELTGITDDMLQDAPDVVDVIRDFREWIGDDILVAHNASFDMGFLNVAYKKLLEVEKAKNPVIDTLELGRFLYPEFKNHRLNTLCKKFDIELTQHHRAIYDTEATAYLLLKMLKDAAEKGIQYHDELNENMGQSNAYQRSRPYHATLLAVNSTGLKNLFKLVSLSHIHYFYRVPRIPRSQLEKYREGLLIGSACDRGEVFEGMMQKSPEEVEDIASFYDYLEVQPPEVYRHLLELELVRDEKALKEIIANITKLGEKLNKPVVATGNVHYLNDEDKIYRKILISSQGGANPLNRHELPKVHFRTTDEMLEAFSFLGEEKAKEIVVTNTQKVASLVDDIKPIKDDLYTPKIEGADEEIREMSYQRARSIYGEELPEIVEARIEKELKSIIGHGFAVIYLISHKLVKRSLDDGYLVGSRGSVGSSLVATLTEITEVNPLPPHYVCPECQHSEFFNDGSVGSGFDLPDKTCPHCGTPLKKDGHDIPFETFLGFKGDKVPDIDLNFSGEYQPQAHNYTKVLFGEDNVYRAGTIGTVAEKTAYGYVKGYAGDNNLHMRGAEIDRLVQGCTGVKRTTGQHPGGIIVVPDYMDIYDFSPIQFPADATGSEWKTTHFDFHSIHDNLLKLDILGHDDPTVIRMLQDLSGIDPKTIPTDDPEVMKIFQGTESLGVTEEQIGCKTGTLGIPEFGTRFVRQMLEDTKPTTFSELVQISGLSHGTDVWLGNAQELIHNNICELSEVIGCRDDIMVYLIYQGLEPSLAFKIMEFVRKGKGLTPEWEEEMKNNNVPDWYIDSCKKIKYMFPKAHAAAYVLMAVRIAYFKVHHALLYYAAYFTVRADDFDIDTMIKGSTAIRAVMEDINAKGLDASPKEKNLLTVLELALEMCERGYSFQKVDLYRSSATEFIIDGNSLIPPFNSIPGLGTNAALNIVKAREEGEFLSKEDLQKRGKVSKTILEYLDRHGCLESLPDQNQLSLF

Row | Structure (SMILES) | MIC (Enterococcus faecalis) [µg/mL] | Ki ([1]; read-out: Ki) [nM] | MIC (Enterococcus faecium [2]) [µg/mL] | IC50 [3] [µg/mL] | MIC (Enterococcus faecium [4]) [µg/mL] | MIC (Escherichia coli) [µg/mL] | MIC (Staphylococcus aureus [5]) [µg/mL] | ED50 (Mus musculus [6]) [mg/kg] | MIC (Staphylococcus aureus [8]) [µg/mL] | MIC (Bacillus subtilis) [µg/mL] | also measured
1 | CCc1cc(Nc2cc(=O)n(CCCCN3CCN(c4c(F)cc5c(=O)c(C(=O)O)cn(C6CC6)c5c4F)C[C@@H]3C)c(=O)[nH]2)ccc1C | 1.25 (≈ 1.89 µM) | 4 | 1.25 (≈ 1.89 µM) | 9.2 (≈ 13.9 µM) | 0.625 (≈ 0.943 µM) | 20 (≈ 30.2 µM) | 0.625 (≈ 0.943 µM) | 15 | – | – | –
2 | CCc1cc(Nc2cc(=O)n(CCCCN3CCN(c4c(F)cc5c(=O)c(C(=O)O)cn(C6CC6)c5c4OC)CC3)c(=O)[nH]2)ccc1C | 1.25 (≈ 1.89 µM) | 14 | 1.25 (≈ 1.89 µM) | – | 0.625 (≈ 0.946 µM) | > 40 | 0.625 (≈ 0.946 µM) | 25 | 1.25 (≈ 1.89 µM) | 0.156 (≈ 0.236 µM) | MIC (Staphylococcus aureus [7]): 0.313 µg/mL (≈ 0.474 µM)
3 | CCc1cc(Nc2cc(=O)n(CCCCN3CCN(c4cc5c(cc4F)c(=O)c(C(=O)O)cn5-c4ccc(F)cc4F)CC3)c(=O)[nH]2)ccc1C | 1.25 (≈ 1.78 µM) | – | 1.25 (≈ 1.78 µM) | – | 1.25 (≈ 1.78 µM) | > 40 | – | 27 | – | 0.313 (≈ 0.445 µM) | –
4 | CCc1cc(Nc2cc(=O)n(CCCCN3CCN(c4c(F)cc5c(=O)c(C(=O)O)cn(C6CC6)c5c4F)CC3C)c(=O)[nH]2)ccc1C (stereo unspecified) | 1.25 (≈ 1.89 µM) | – | 1.25 (≈ 1.89 µM) | 21.7 (≈ 32.7 µM) | 0.625 (≈ 0.943 µM) | 5 (≈ 7.54 µM) | – | 15 | 1.25 (≈ 1.89 µM) | – | Activity (Mus musculus [9]): 10%; Activity (Mus musculus [10]): 10%; Activity (Mus musculus [11]): 40%; Activity (Mus musculus [12]): 0%; Activity (Mus musculus [13]): 80%; Activity (Mus musculus [14]): 55%; Activity (Mus musculus [15]): 45%; Activity (Mus musculus [16]): 5%; Activity (Mus musculus [17]): 80%; Activity (Mus musculus [18]): 40%; Activity (Mus musculus [19]): 0%; Activity (Mus musculus [20]): 0%; Activity (Mus musculus [21]): 13%
5 | CCn1cc(C(=O)O)c(=O)c2ccc(C)nc21 [NALIDIXIC ACID] | – | – | – | 34.6 (≈ 149 µM) | – | – | – | – | – | – | –
6 | O=C(O)c1cn(C2CC2)c2cc(N3CCNCC3)c(F)cc2c1=O [CIPROFLOXACIN] | – | – | – | 1.9 (≈ 5.73 µM) | 80 (≈ 241 µM) | 0.313 (≈ 0.945 µM) | 0.313 (≈ 0.945 µM) | – | 20 (≈ 60.4 µM) | – | Ki [1]: Not Active
7 | CCc1cc(Nc2cc(=O)n(CCCCN3CCN(c4cc5c(cc4F)c(=O)c(C(=O)O)cn5C4CC4)CC3)c(=O)[nH]2)ccc1C | 0.625 (≈ 0.991 µM) | – | 1.25 (≈ 1.98 µM) | 28.4 (≈ 45 µM) | 0.625 (≈ 0.991 µM) | > 40 | – | – | 2.5 (≈ 3.96 µM) | – | Cmax [22]: 213 µg/mL; concentration at 6 h [23]: 0.62 µg/mL; Tmax [24]: 5 min; IC50 [25]: 22.9 µg/mL (≈ 36.3 µM); MIC (Mus musculus [6]): 0.41 µg/mL (≈ 0.65 µM)
8 | CCc1cc(Nc2cc(=O)n(CCCCN3CCN(c4c(F)cc5c(=O)c(C(=O)O)cn(C6CC6)c5c4F)C[C@H]3C)c(=O)[nH]2)ccc1C | 1.25 (≈ 1.89 µM) | 7 | 2.5 (≈ 3.77 µM) | 11.7 (≈ 17.7 µM) | 1.25 (≈ 1.89 µM) | 5 (≈ 7.54 µM) | – | 20 | 1.25 (≈ 1.89 µM) | – | –
9 | CCc1cc(Nc2cc(=O)n(CCCCN3CCN(c4cc5c(cc4F)c(=O)c(C(=O)O)cn5C4CC4)CC3C)c(=O)[nH]2)ccc1C (stereo unspecified) | 1.25 (≈ 1.94 µM) | 26 | 1.25 (≈ 1.94 µM) | – | 0.626 (≈ 0.971 µM) | 40 (≈ 62 µM) | – | 20 | 1.25 (≈ 1.94 µM) | 0.313 (≈ 0.485 µM) | –
10 | C[C@@H]1CN(c2c(F)c(N)c3c(=O)c(C(=O)O)cn(C4CC4)c3c2F)C[C@H](C)N1 [SPARFLOXACIN] | 5 (≈ 12.7 µM) | – | 1.25 (≈ 3.19 µM) | 0.4 (≈ 1.02 µM) | 80 (≈ 204 µM) | < 0.078 | < 0.078 | – | 10 (≈ 25.5 µM) | < 0.078 | MIC (Staphylococcus aureus [7]): < 0.078 µg/mL; Ki [1]: Not Active
11 | CCc1cc(Nc2cc(=O)n(CCCCN3CCN(c4c(F)cc5c(=O)c(C(=O)O)cn(C6CC6)c5c4F)CC3CO)c(=O)[nH]2)ccc1C (stereo unspecified) | 2.5 (≈ 3.68 µM) | – | 2.5 (≈ 3.68 µM) | – | 2.5 (≈ 3.68 µM) | > 40 | – | 35 | 5 (≈ 7.37 µM) | 0.625 (≈ 0.921 µM) | –
12 | CCc1cc(Nc2cc(=O)n(CCCCCN3CC4OCCN(c5cc6c(cc5F)c(=O)c(C(=O)O)cn6C5CC5)C4C3)c(=O)[nH]2)ccc1C (stereo unspecified) | 5 (≈ 7.28 µM) | 33 | > 80 | – | 10 (≈ 14.6 µM) | 40 (≈ 58.2 µM) | 1.25 (≈ 1.82 µM) | – | 5 (≈ 7.28 µM) | 0.625 (≈ 0.91 µM) | MIC (Staphylococcus aureus [7]): 0.625 µg/mL (≈ 0.91 µM)
13 | CCc1cc(Nc2cc(=O)n(CCCCN3CCN(c4cc5c(cc4F)c(=O)c(C(=O)O)cn5C(C)(C)C)CC3)c(=O)[nH]2)ccc1C.Cl | 0.625 | 13 | 1.25 | – | 1.25 | > 40 | 0.625 | – | 1.25 | 0.313 | MIC (Staphylococcus aureus [7]): 0.625 µg/mL
14 | CCc1cc(Nc2cc(=O)n(CCCCN3CCN(c4cc5c(cc4F)c(=O)c(C(=O)O)cn5C4CC4)C[C@@H]3C)c(=O)[nH]2)ccc1C | 0.625 (≈ 0.969 µM) | – | 1.25 (≈ 1.94 µM) | – | 0.625 (≈ 0.969 µM) | 40 (≈ 62 µM) | 1.25 (≈ 1.94 µM) | 30 | 1.25 (≈ 1.94 µM) | – | –
15 | CCc1cc(Nc2cc(=O)n(CCCCN3CCN(c4cc5c(cc4F)c(=O)c(C(=O)O)cn5C4CC4)C[C@H]3C)c(=O)[nH]2)ccc1C | 0.625 (≈ 0.969 µM) | – | 0.625 (≈ 0.969 µM) | – | 0.625 (≈ 0.969 µM) | – | – | 20 | 2.5 (≈ 3.88 µM) | 0.313 (≈ 0.485 µM) | –
